Laboratory results from ChEMBL document CHEMBL1138840, “Discovery of positive allosteric modulators for the metabotropic glutamate receptor subtype 5 from a series of N-(1,3-diphenyl-1H- pyrazol-5-yl)benzamides that potentiate receptor function in vivo” (J Med Chem, 2004).

Experiments:
[1] = biological target: T1, Metabotropic glutamate receptor 5 (Homo sapiens, UniProt P41594); experiment: Fold potentiation in CHO cells overexpressing human metabotropic glutamate receptor 5; assay type: functional, cell-based
Procedure, shortened: (§1)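 FLIPR calcium assay in CHO cells transfected with human or rat mGluR5. Compound added with a low glutamate concentration (300 nM), measuring increase in response; compound alone (up to 100 µM) checked for agonist activity.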
Target sequence in this assay (P41594 21-1212 limits assumed): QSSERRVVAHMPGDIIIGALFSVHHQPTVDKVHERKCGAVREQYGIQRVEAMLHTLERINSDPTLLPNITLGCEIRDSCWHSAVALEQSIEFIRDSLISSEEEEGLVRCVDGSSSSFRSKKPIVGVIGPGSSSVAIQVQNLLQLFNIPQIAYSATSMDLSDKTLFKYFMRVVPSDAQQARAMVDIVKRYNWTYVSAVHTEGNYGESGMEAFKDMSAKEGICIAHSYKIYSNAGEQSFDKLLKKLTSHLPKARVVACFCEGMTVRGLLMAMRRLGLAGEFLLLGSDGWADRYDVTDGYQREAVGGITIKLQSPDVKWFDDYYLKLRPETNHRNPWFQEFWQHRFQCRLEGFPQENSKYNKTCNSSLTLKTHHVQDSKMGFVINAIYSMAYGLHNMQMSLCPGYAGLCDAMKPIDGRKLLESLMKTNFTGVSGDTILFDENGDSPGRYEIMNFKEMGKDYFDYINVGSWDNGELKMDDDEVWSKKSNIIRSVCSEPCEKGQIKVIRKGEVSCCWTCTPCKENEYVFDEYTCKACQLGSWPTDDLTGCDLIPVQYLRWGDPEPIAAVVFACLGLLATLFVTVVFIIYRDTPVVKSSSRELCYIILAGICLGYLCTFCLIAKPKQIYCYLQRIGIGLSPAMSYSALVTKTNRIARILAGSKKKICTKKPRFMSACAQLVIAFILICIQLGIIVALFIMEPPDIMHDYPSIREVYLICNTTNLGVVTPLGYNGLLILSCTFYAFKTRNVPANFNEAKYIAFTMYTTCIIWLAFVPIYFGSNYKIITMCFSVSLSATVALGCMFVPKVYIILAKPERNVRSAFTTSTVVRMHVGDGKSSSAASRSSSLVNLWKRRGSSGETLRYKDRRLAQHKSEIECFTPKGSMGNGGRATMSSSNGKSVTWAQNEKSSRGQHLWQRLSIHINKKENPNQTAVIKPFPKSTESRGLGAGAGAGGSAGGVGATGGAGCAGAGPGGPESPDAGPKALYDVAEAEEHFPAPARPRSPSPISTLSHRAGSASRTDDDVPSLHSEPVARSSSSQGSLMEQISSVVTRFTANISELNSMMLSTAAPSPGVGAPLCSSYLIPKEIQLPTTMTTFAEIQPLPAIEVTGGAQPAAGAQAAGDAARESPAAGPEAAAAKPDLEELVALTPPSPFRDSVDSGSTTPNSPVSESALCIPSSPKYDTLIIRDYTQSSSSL

[2] = biological target: Metabotropic glutamate receptor 5 (Rattus norvegicus, UniProt P31424); experiment: Effective concentration against metabotropic glutamate receptor 5 of rat; procedure, shortened: as §1
Chain of Metabotropic glutamate receptor 5 (Rattus norvegicus, UniProt P31424) (P31424 whole entry): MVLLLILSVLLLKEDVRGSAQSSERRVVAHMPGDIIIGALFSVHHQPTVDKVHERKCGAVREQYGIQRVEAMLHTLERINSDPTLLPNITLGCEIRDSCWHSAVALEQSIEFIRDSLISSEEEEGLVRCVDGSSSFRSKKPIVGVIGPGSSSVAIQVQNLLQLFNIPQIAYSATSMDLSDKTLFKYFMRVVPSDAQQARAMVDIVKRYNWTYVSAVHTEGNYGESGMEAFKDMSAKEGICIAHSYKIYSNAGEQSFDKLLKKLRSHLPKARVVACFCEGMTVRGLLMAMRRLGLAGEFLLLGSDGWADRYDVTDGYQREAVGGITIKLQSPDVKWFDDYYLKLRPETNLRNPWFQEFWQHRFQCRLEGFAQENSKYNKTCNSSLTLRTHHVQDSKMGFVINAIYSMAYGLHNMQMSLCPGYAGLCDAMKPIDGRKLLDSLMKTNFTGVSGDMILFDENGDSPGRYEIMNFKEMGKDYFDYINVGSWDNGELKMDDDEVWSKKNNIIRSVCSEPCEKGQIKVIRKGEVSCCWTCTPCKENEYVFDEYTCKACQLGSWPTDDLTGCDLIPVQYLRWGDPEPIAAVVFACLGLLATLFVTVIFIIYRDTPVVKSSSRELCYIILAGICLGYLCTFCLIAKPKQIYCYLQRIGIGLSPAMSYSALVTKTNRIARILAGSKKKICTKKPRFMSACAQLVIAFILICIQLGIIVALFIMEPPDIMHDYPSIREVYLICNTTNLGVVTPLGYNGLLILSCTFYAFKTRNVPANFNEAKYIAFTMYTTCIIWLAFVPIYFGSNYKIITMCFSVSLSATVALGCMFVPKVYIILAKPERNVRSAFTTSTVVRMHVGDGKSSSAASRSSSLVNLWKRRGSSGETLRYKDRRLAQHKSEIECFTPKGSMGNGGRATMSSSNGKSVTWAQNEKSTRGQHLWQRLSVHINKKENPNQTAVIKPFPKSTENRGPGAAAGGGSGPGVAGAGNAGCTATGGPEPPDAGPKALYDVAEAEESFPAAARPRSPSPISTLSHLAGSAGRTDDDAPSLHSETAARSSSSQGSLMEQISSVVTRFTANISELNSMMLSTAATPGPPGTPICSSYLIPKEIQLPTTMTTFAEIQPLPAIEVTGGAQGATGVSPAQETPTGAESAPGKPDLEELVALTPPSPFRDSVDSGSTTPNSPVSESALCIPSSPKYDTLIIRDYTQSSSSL

[3] = biological target: Metabotropic glutamate receptor 5 (Rattus norvegicus) (UniProt P31424); experiment: Fold potentiation towards rat metabotropic glutamate receptor 5; assay type: functional; procedure, shortened: as §1
Chain of Metabotropic glutamate receptor 5 (Rattus norvegicus) (P31424 21-1203 limits assumed): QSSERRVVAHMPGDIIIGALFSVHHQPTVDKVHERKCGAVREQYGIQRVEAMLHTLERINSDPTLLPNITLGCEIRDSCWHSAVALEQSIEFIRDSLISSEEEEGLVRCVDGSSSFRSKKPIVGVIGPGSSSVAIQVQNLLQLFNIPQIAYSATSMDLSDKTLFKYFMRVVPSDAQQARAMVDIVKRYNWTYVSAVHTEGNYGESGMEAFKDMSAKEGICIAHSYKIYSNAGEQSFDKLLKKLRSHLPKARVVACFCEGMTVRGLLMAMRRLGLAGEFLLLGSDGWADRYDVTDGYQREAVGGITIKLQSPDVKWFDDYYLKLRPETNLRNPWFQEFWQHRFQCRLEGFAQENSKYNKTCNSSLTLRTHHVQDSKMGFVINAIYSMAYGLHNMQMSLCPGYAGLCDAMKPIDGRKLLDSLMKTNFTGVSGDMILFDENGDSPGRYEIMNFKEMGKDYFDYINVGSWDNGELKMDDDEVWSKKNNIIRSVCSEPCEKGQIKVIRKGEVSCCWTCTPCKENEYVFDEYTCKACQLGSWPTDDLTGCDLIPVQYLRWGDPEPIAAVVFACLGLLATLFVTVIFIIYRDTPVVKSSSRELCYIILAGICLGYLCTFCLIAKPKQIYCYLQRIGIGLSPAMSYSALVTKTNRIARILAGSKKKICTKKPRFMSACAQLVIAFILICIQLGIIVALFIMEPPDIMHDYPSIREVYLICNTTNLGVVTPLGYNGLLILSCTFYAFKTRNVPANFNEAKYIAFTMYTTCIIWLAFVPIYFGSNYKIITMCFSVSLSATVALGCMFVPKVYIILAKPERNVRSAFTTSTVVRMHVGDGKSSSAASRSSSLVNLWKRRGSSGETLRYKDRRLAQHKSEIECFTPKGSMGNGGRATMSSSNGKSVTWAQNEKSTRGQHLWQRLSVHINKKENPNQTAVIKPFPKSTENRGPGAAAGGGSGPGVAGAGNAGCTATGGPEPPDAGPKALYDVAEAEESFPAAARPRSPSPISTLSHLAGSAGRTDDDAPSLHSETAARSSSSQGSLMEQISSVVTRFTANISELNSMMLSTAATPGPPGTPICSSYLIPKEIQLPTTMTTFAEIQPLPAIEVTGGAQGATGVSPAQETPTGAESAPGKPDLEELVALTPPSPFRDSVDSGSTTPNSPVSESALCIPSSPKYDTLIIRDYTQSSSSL

[4] = biological target: T1, Metabotropic glutamate receptor 5; experiment: Effective concentration against metabotropic glutamate receptor 5 of human transfected into CHO cells; assay type: cell-based; procedure, shortened: as §1
Target sequence in this assay (P41594 whole entry): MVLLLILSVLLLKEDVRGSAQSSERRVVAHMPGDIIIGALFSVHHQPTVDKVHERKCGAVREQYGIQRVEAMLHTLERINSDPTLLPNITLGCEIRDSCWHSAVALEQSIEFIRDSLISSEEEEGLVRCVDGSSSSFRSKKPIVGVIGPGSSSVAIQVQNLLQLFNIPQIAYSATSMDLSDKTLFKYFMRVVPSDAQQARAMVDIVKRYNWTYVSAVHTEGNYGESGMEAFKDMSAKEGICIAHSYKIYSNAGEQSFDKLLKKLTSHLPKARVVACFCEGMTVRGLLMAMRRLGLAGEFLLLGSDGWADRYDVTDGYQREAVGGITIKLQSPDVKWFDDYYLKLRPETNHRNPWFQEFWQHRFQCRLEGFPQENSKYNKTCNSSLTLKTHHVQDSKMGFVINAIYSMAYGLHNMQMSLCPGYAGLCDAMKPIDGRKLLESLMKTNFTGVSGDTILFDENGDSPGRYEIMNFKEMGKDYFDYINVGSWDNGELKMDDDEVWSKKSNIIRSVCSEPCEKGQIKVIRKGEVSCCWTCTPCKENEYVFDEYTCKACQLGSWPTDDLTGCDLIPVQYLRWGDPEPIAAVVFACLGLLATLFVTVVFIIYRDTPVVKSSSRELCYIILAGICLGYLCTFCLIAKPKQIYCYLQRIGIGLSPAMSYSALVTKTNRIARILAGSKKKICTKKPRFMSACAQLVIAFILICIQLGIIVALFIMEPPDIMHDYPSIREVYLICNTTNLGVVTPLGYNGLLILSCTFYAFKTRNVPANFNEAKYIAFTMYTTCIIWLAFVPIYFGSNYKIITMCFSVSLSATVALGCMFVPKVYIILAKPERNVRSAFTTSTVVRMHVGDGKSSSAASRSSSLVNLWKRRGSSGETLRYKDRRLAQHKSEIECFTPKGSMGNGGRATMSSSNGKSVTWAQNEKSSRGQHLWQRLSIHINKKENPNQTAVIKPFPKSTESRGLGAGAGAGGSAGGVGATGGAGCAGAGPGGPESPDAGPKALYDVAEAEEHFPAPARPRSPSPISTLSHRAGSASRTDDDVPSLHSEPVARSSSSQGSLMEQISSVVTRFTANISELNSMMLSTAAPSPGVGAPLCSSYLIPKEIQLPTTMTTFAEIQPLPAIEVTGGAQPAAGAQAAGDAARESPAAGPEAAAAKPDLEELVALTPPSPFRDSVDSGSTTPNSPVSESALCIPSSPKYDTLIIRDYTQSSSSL

## O=C(Nc1cc(-c2ccccc2)nn1-c1ccccc1)c1cnccn1
[1]
  Potentiation: 4.3
[2]
  EC50: 0.4 µM
[3]
  Potentiation: 4.8
[4]
  EC50: 0.2 µM

## O=C(Nc1cc(-c2ccccc2)nn1-c1ccccc1)c1ccccn1
[1]
  Potentiation: 3.6
[2]
  EC50: 0.585 µM
[3]
  Potentiation: 8
[4]
  EC50: 0.29 µM

## O=C(Nc1ccc(Br)cc1CN1C(=O)c2ccccc2C1=O)c1ccccn1
[1]
  Potentiation: 6
[4]
  EC50: 0.74 µM

## O=C(Nc1cc(-c2ccccc2)nn1-c1ccccc1)c1cccc(Cl)c1
[1]
  Potentiation: 5.4
[2]
  EC50: 0.2 µM
[3]
  Potentiation: 3.3
[4]
  EC50: 0.04 µM

## O=C(Nc1cc(-c2ccccc2)nn1-c1ccccc1)c1ccsc1
[1]
  Potentiation: 2.5
[2]
  EC50: 2.9 µM
[3]
  Potentiation: 3.7
[4]
  EC50: 1.8 µM

## O=C(Nc1cc(-c2ccccc2)nn1-c1ccccc1)c1ccc(F)c(F)c1
[1]
  Potentiation: 2.6
[2]
  EC50: 0.02 µM
[3]
  Potentiation: 6.4
[4]
  EC50: 0.01 µM

## Cc1ccccc1C(=O)Nc1cc(-c2ccccc2)nn1-c1ccccc1
[1]
  Potentiation: 0.9
[4]
  EC50: > 10 µM

## O=C(Nc1cc(-c2ccccc2)nn1-c1ccccc1)c1ccccc1O
[1]
  Potentiation: 0.9
[2]
  EC50: > 10 µM
[3]
  Potentiation: 0.9
[4]
  EC50: > 10 µM

## O=C(Nc1cc(-c2ccccc2)nn1-c1ccccc1)c1ccccc1F
[1]
  Potentiation: 6.4
[2]
  EC50: 0.1 µM
[3]
  Potentiation: 6.3
[4]
  EC50: 0.075 µM

## Cc1cccc(C(=O)Nc2cc(-c3ccccc3)nn2-c2ccccc2)c1
[1]
  Potentiation: 9
[2]
  EC50: 0.1 µM
[3]
  Potentiation: 9.4
[4]
  EC50: 0.09 µM

## O=C(Nc1cc(-c2ccccc2)nn1-c1ccccc1)c1ccccc1Cl
[1]
  Potentiation: 3.7
[4]
  EC50: 2.5 µM

## Cc1ccc(C(=O)Nc2cc(-c3ccccc3)nn2-c2ccccc2)cc1
[1]
  Potentiation: 9
[2]
  EC50: 0.04 µM
[3]
  Potentiation: 10.9
[4]
  EC50: 0.03 µM

## O=C(Nc1cc(-c2ccccc2)nn1-c1ccccc1)c1ccc(C(F)(F)F)cc1
[1]
  Potentiation: 5.2
[2]
  EC50: 0.02 µM
[3]
  Potentiation: 6.8
[4]
  EC50: 0.019 µM

## O=C(Nc1ccc(Cl)cc1CN1C(=O)c2ccccc2C1=O)c1ccccc1O
[1]
  Potentiation: 7

## Fc1cccc(/C=N/N=C/c2cccc(F)c2)c1
[1]
  Potentiation: 3
[4]
  EC50: 0.00236 µM

## N#Cc1cccc(C(=O)Nc2cc(-c3ccccc3)nn2-c2ccccc2)c1
[1]
  Potentiation: 4
[3]
  Potentiation: 4.3

## O=C(Nc1cc(-c2ccccc2)nn1-c1ccccc1)c1ccc(F)cc1
[1]
  Potentiation: 2.9
[2]
  EC50: 0.05 µM
[3]
  Potentiation: 8
[4]
  EC50: 0.03 µM

## O=C(Nc1cc(-c2ccccc2)nn1-c1ccccc1)c1ccc(Cl)cc1
[1]
  Potentiation: 5
[2]
  EC50: 0.1 µM
[3]
  Potentiation: 4.9
[4]
  EC50: 0.02 µM

## O=C(Nc1cc(-c2ccccc2)nn1-c1ccccc1)c1ccccc1
[1]
  Potentiation: 5
[2]
  EC50: 0.3 µM
[3]
  Potentiation: 5
[4]
  EC50: 0.04 µM

## O=C(Nc1ccc(Cl)cc1CN1C(=O)c2ccccc2C1=O)c1ccccn1
[1]
  Potentiation: 7
[4]
  EC50: 0.245 µM

## O=C(Nc1cc(-c2ccccc2)nn1-c1ccccc1)c1cccs1
[1]
  Potentiation: 2.9
[2]
  EC50: 0.4 µM
[3]
  Potentiation: 5.3
[4]
  EC50: 0.2 µM

## O=C(Nc1cc(-c2ccccc2)nn1-c1ccccc1)c1cccc(F)c1
[1]
  Potentiation: 2.6
[2]
  EC50: 0.065 µM
[3]
  Potentiation: 7.7
[4]
  EC50: 0.02 µM
